Key:
[1] = biological target: T1, Adenosine deaminase (Bos taurus) (UniProt P56658); experiment: Kinetic parameter Kcat of compound used as substrate for Adenosine deaminase was evaluated
T1 sequence (whole entry): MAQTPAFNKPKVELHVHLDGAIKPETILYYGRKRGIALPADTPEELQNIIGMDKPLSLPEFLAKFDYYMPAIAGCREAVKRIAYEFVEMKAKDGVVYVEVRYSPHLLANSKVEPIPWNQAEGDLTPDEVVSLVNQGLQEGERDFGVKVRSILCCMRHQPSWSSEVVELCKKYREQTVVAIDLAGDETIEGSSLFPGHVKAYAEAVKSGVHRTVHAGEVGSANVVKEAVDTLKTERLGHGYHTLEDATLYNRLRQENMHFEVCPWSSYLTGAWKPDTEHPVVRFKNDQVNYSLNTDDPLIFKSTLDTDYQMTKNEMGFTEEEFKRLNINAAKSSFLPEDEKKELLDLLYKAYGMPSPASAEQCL
Method in brief: (§1)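 Calf intestinal mucosa adenosine deaminase (0.15 units) in pH 7.4 phosphate buffer (2 mL) at 25 °C, with substrate at 15-100 µM. Hydrolysis was followed by UV absorbance at 265 nm, and substrate concentration was derived from the absorbance change. Initial rates came from graphical fitting of concentration versus time.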

[2] = Ratio of kinetic parameter Kcat to that of binding affinity towards adenosine deaminase KM.; method in brief: as §1

| SMILES | k cat [1] [s⁻¹] | k cat/Km [2] [M⁻¹ s⁻¹] |
| --- | --- | --- |
| Nc1ncnc2c1ncn2[C@@H]1O[C@H](CO)[C@@H](O)[C@H]1O | 76.4 | 3.1e+06 |
| Nc1ncnc2c1ncn2[C@@H]1S[C@H](CO)C=C1F | 0.94 | 50000 |

Source: ChEMBL document CHEMBL1135749, “Stereoselective synthesis and antiviral activity of D-2',3'-didehydro-2',3'-dideoxy-2'-fluoro-4'-thionucleosides” (J Med Chem, 2002)
